{
  "source": "paper PMC7616001",
  "about": "(Journal of medicinal chemistry, 2022)",
  "key": {"[1]": {"system": "genomic DNA of HeLa cells", "experiment": "Metalation of genomic DNA, ICP-MS", "type": "cell-based, human", "settings": "20 μM, 24 h exposure"}, "[2]": {"system": "mitochondria of HeLa cells", "experiment": "Mitochondrial morphology, confocal imaging of mito-GFP HeLa cells", "type": "cell-based, human", "settings": "1/2 × IC50/24h (20 μM)"}, "HeLa cells [3]": {"system": "HeLa cells", "experiment": "Trypan blue dye exclusion cell proliferation assay", "type": "cell-based, human", "method_in_brief": "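HeLa seeded in 24‑well plates. Next day, some wells trypsinised, stained with trypan blue and live cells counted by hemocytometer as the 0 h value. Remaining wells left untreated or dosed at various concentrations. Viable cells counted at 24, 48, 72, 96 and 120 h and plotted against time.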"}, "[4]": {"system": "acidic vesicular organelles in HeLa cells", "experiment": "Acridine orange assay", "type": "cell-based, human", "settings": "HeLa, 10, 20, 40 μM, 24 h", "method_in_brief": "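HeLa cells in 35 mm dishes exposed to test compound at 10, 20 or 40 μM for 24 h, or rapamycin (1 μM, 24 h) as reference. Medium replaced with FBS-free medium containing 1 μM acridine orange for 25 min in the dark (37 °C, 5% CO2). Cells washed with PBS and overlaid with phenol red-free DMEM (4% FBS) for imaging.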"}, "[5]": {"system": "mitochondria of HeLa cells", "experiment": "Metal content in isolated mitochondria, ICP-MS", "type": "cell-based, human", "settings": "20 μM, 24 h"}, "A2780": {"system": "A2780", "experiment": "MTT assay, 72 h continuous exposure, A2780 cells", "type": "cell-based, human", "method_in_brief": "(§1)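 Ovarian lines grown in RPMI with 10% FBS and 1% penicillin/streptomycin; A2780Cis kept on 2 μM cisplatin 3 days each week. HeLa grown in DMEM with the same supplements. 3 × 10^3 cells/well, overnight, then serial dilutions of DMSO stocks (final DMSO ≤0.1%); cisplatin stock in PBS. 72 h continuous exposure, MTT 0.5 mg/mL 3 h, formazan in DMSO, A570 normalised to untreated. IC50 from curves; ≥3 independent experiments.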"}, "HeLa [6]": {"system": "HeLa", "experiment": "MTT assay, 72 h continuous exposure, HeLa cells", "type": "cell-based, human", "method_in_brief": "as §1"}, "[7]": {"system": "O2•− radicals in HeLa cells", "experiment": "Flow cytometric quantification of superoxide radicals with DHE probe", "type": "cell-based, human", "settings": "10 μM, 4 h", "method_in_brief": "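HeLa seeded at 0.75 × 10^6 cells per six‑well plate well, grown overnight, then treated 4 h at 10 μM. Cells trypsinised, washed with ice‑cold PBS and spun at 1200 rpm, 5 min, 4 °C. Probe‑stained cells analysed by flow cytometry, approximately 20,000 cells per sample.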"}, "HeLa cells [8]": {"system": "HeLa cells", "experiment": "Whole cell uptake by ICP-MS", "type": "cell-based, human", "settings": "10 μM", "method_in_brief": "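2 × 10^6 cells per 60 mm plate, grown overnight. Incubated 4 h in fresh medium containing 10 μM test compound. Washed three times with PBS, detached with trypsin and counted for per‑cell metal uptake.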"}, "zebrafish embryos": {"system": "zebrafish embryos", "experiment": "Zebrafish embryo toxicity and viability analysis", "type": "in vivo, zebrafish (Danio rerio)", "method_in_brief": "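Wild‑type embryos, ten per 5 mL E3. Test compound at final 20, 30 or 40 μM, diluted from a 5 mM DMSO stock; DMSO vehicle at 10 μL/mL. Exposure from 26 hpf to 72 hpf at 28 °C, then scored for viability and morphology.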"}, "[9]": {"system": "RIP1 and RIP3 in HeLa cells", "experiment": "Western blot of necroptosis marker proteins", "type": "cell-based, human", "settings": "24 h", "method_in_brief": "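Western blot for RIP1/RIP3: about 2 × 10^6 HeLa cells at 80–90% confluency were given test compound (10, 20, 40 μM) for 24 h, with shikonin as a reference necroptosis inducer. Cells were lysed in RIPA with protease inhibitors and run on 10/12% SDS-PAGE, then transferred to PVDF. Membranes were blocked in 2% milk, probed with primary antibody (1:1000, overnight, 4 °C), then with HRP secondary antibody (0.75:1000).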"}, "A2780cis": {"system": "A2780cis", "experiment": "MTT assay, 72 h continuous exposure, cisplatin-resistant A2780Cis cells", "type": "cell-based, human", "method_in_brief": "as §1"}, "Cyclic voltammetry": {"experiment": "Cyclic voltammetry", "type": "physicochemical", "settings": "acetonitrile, 0.1 M NEt4BF4"}, "[10]": {"system": "MEF-Bax/Bak^+/+ and MEF-Bax/Bak^−/− cell lines", "experiment": "Cytotoxicity in MEF-Bax/Bak+/+ versus MEF-Bax/Bak−/− cells", "type": "cell-based, murine"}, "[11]": {"system": "LC3-II/LC3-I in HeLa cells", "experiment": "Western blot of autophagy marker proteins", "type": "cell-based, human", "settings": "24 h", "method_in_brief": "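~2 million HeLa per 60 mm dish, grown to 80–90% confluency, then treated 24 h. Lysed in RIPA buffer with protease inhibitors. Membranes blocked with 2% skim milk in 0.1% Tween 20 for 30 min. Primary antibody 1:1000 overnight at 4 °C; HRP secondary antibody; LC3 forms detected.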"}, "HeLa [12]": {"system": "HeLa", "experiment": "24 h MTT assay, HeLa cells", "type": "cell-based, human", "settings": "read-out: IC50/24h", "method_in_brief": "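HeLa in DMEM with 10% FBS and 1% penicillin/streptomycin, 3 × 10^3 cells/well, grown overnight. Fresh DMSO stocks (Ru content confirmed by ICP‑MS) serially diluted in medium; final DMSO ≤0.1%. 24 h exposure, then MTT 0.5 mg/mL for 3 h. Formazan dissolved in DMSO, A570 read and normalised to untreated wells. IC50 taken from dose–response curves; ≥3 independent experiments of 3 or 6 replicates.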"}, "[13]": {"system": "PARP, p53, cleaved caspase 3 in HeLa cells", "experiment": "Western blot of apoptosis-related marker proteins", "type": "cell-based, human", "settings": "24 h", "method_in_brief": "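~2 million HeLa per 60 mm dish, grown to 80–90% confluency, treated 24 h at 10, 20 or 40 μM. Lysed in RIPA buffer with protease inhibitors. Membranes blocked with 2% skim milk in 0.1% Tween 20 for 30 min. Primary antibody 1:1000 overnight at 4 °C; HRP secondary antibody.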"}, "[14]": {"experiment": "Octanol-water partition coefficient, shake-flask method", "type": "physicochemical", "settings": "100 mM NaCl, 37 °C, Ru by ICP-MS", "method_in_brief": "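Shake‑flask partition. Octanol‑saturated water and water‑saturated octanol prepared beforehand by shaking a 1:1 octanol/water mixture for 24 h, then separating the layers.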"}, "[15]": {"system": "mitochondrial Ca^2+ level in HeLa cells", "experiment": "Mitochondrial Ca2+ level, Rhod-2 AM imaging", "type": "cell-based, human", "settings": "20 μM"}},
  "note": "Entries after “also recorded” stand apart in the source; their conditions may differ.",
  "data": [
    {"smiles": "Cc1ccc(C(C)C)cc1.O=C(C=C([O-])C(F)(F)F)[c-]1cccc1.[Cl-].[Fe+2].[Ru+2].c1cc[cH-]c1", "note": "[Compound 1, [(η^6-p-cymene)Ru(1,1,1-trifluoro-4-oxo-4-ferrocenyl-but-2-en-2-olate)Cl]]", "values": [
      {"measurement": "metalation of genomic DNA", "setting": "[1]", "result": "comparable with that of the classical DNA-targeted Pt drug cisplatin"},
      {"measurement": "mitochondrial morphology", "setting": "[2]", "result": "rounded and punctate"},
      {"measurement": "effect on number of viable cells", "setting": "HeLa cells [3]; 5 and 10 μM", "result": "time-dependent antiproliferative effect"},
      {"measurement": "effect on number of viable cells", "setting": "HeLa cells [3]; 20 and 40 μM", "result": "exerted antitumor activity by killing cells"},
      {"measurement": "acidic vesicular organelles", "setting": "[4]", "result": "did not cause formation and promotion of acidic vesicular organelles"},
      {"measurement": "Ru in mitochondria relative to Pt in mitochondria of cisplatin-treated cells", "setting": "[5]", "result": "~ 4 fold"},
      {"measurement": "fold more potent compared to Ru1, Ru3 and Ru4", "setting": "A2780; A2780 cells", "result": "3−18 fold"},
      {"measurement": "IC50", "setting": "A2780; read-out: IC50 A2780, 72 h continuous exposure, MTT assay", "result": "2500 ± 300", "unit": "nM"},
      {"measurement": "fold higher potency compared to oxaliplatin", "setting": "HeLa [6]; HeLa cells, 72 h MTT", "result": 1.6, "unit": "fold"},
      {"measurement": "IC50", "setting": "HeLa [6]; read-out: IC50 HeLa, 72 h continuous exposure, MTT assay", "result": "1300 ± 300", "unit": "nM"},
      {"measurement": "level of O2•− radicals relative to untreated control", "setting": "[7]", "result": "~ 19 fold"},
      {"measurement": "fold higher accumulation than 3", "setting": "HeLa cells [8]; 4 h", "result": 3.5, "unit": "fold"},
      {"measurement": "times lower cellular accumulation compared to 4", "setting": "HeLa cells [8]; 4 h", "result": 1.6, "unit": "times"},
      {"measurement": "whole cell uptake", "setting": "HeLa cells [8]; 4 h", "result": "57 ± 9.7", "unit": "pmol/10^6 cells"},
      {"measurement": "whole cell uptake", "setting": "HeLa cells [8]; 4 h exposure", "result": "57.0 ± 9.7", "unit": "picomole Ru/10^6 cells"},
      {"measurement": "morphology / visible toxic effects on embryos", "setting": "zebrafish embryos; 72 hpf, up to 40 μM", "result": "morphologically indistinguishable from untreated control embryos; also recorded: did not show any visible toxic effects"},
      {"measurement": "animal viability at 72 hpf", "setting": "zebrafish embryos; treated at 26 hpf, even at 40 μM dose", "result": 100, "unit": "%"},
      {"measurement": "expression level of RIP1 and RIP3", "setting": "[9]", "result": "increased the expression level of RIP1 and RIP3"},
      {"measurement": "RF (A2780)", "setting": "A2780cis; RF = IC50 in A2780Cis/IC50 in A2780", "result": 1.2},
      {"measurement": "IC50", "setting": "A2780cis; read-out: IC50 A2780cis, 72 h continuous exposure, MTT assay", "result": "3100 ± 100", "unit": "nM"},
      {"measurement": "oxidation potential (vs Fc^+/0)", "setting": "Cyclic voltammetry", "result": 321, "unit": "mV"},
      {"measurement": "IC50 in MEF-Bax/Bak^−/− compared to MEF-Bax/Bak^+/+ cells", "setting": "[10]", "result": "statistically similar"},
      {"measurement": "ratio of LC3-II/LC3-I", "setting": "[11]", "result": "no increase in the ratio of LC3-II/LC3-I"},
      {"measurement": "IC50", "setting": "HeLa [12]", "result": "38000 ± 3000", "unit": "nM"},
      {"measurement": "apoptosis markers (PARP cleavage, p53, cleaved caspase 3)", "setting": "[13]; cisplatin 10 μM, 1 at 1/4 × IC50 to IC50", "result": "none of these apoptosis markers were upregulated"},
      {"measurement": "PARP level", "setting": "[13]; western blot", "result": "significant upregulation of PARP"},
      {"measurement": "log P", "setting": "[14]", "result": "1.1 ± 0.1"},
      {"measurement": "increase in mitochondrial Ca^2+ level compared to untreated control", "setting": "[15]", "result": "~ 5 fold"}
    ]}
  ]
}
